One series relates to NIH 3T3 cells. Nature of the series: Cytotoxicity against NIH 3T3 cells. The class given is cell-based. The following applies: concentrations up to 1.5 mM. In a few lines: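 Test compound applied to NIH 3T3 cells at concentrations up to 1.5 mM. Values are arithmetic means ± SD of three independent experiments.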
Series [1] relates to C. albicans susceptible strain HLY4123. Nature of the series: Dose-response curves of test compounds against C. albicans with fluconazole. The class given is cell-based. Particulars: strain HLY4123, in the presence of fluconazole (0.25 μg/mL); mean ± SD of three independent experiments.
The conditions of series [2]: in the presence of fluconazole; lowest value; ref [45]; cited from earlier work.
Series [3] has as its target C. albicans sterol α-demethylase (a.k.a. Erg11 or CYP51). Particulars: ref [71],[72]; cited from earlier work.
Series [4] deals with C. albicans strain HLY4123 and fluconazole-resistant clinical isolates 26 and 45. Nature of the series: microbe, parasite or virus in culture. The following applies: for MIC90: Candida albicans; for MICcpd (MIC90): compound 31 alone; for FICI: compound 31 and fluconazole; for MICcpd(+Flc) (MIC90): compound 31 in combination with fluconazole. In kind it is cell-based.
Series [5] concerns resistant clinical isolates of C. albicans. More on the design: unit not given beside the values. Particulars: ref [69], cited from earlier work.
Series [6] has the same test system. The class given is cell-based. Particulars: for Growth (OD600) +Fluc: fluconazole 64 μg/mL alone; for Growth (OD600) +Fluc / Growth (OD600) +Cpd 31 +Fluc: 16 h in SC at 30°C; for Growth (OD600) +Cpd 31 +Fluc: compound 31 3 μM + fluconazole 64 μg/mL.

In brackets after ≈: the same amount, converted by molar mass. Like-named read-outs stand apart in the source and are kept apart here. Where only a bound is given, the exact number is not on record here.

With `Cc1c(Cl)ccc2c1NC(=O)[C@]21N[C@H](Cc2ccccc2)[C@@H]2C(=O)N(c3ccc(F)cc3)C(=O)[C@@H]21` (racemic) [Compound 1, (±)-(3R,3′R,3a′R,6a′S)-3′-benzyl-6-chloro-5′-(4-fluorophenyl)-7-methyl-2′,3′,3a′,6a′-tetrahydro-4′H-spiro[indoline-3,1′-pyrrolo[3,4-c]pyrrole]-2,4′,6′(5′H)-trione], the cytotoxicity entry in the series with NIH 3T3 cells is on record as “only weak cytotoxicity”. The concentration giving a half-maximal response (EC50) in series [1] came out at 11 ± 4 nM.
In the case of `CN[C@H]1CC[C@@H](c2ccc(Cl)c(Cl)c2)c2ccccc21` [sertraline], the MIC in series [2] is ≥ 0.5 µg/mL.
Regarding `OC(Cn1cncn1)(Cn1cncn1)c1ccc(F)cc1F` [Fluconazole, fluconazole, reference compound], in series [3], the inhibition constant (Ki) is 30 nM. Further, the MIC90 in series [4] (read-out: MIC90 for fluconazole, susceptible strain, synazo-1 present at 300 nM) was found to be 0.125 µM (≈ 0.0383 µg/mL); in series [4] (read-out: MICFlc (MIC90), isolate 26, fluconazole alone), 836 µM (≈ 256 µg/mL); in series [4] (read-out: MICFlc (MIC90), isolate 45, fluconazole alone) it was 836 µM (≈ 256 µg/mL); in series [4] (read-out: MICFlc (MIC90), strain HLY4123, fluconazole alone) it was 0.5 µM (≈ 0.153 µg/mL). Besides, the MICFlc was 32 in series [5] (isolate 17); 32 in series [5] (isolate 23); 32 in series [5] (isolate 26); 64 in series [5] (isolate 33); 64 in series [5] (isolate 36); 128 in series [5] (isolate 45). The “Growth (OD600) +Fluc” value in series [6] (isolate 17) is listed as 3.96 OD600; in series [6] (isolate 23), 6.77 OD600; in series [6] (isolate 26), 6.44 OD600; in series [6] (isolate 33), 7.38 OD600; in series [6] (isolate 36), 5.08 OD600; in series [6] (isolate 45), 9.17 OD600.
Turning to `Cc1c(Cl)ccc2c1NC(=O)[C@@]21[C@H]2C(=O)N(c3ccccc3)C(=O)[C@H]2[C@H]2CN(C(=O)OCc3ccccc3)CCN21` (racemic) [Compound 31, (±)-benzyl (3R,3a′R,3b′S,9a′S)-6-chloro-7-methyl-1′,2,3′-trioxo-2′-phenyl-2′,3′,3a′,3b′,4′,6′,7′,9a′-octahydrospiro[indoline-3,9′-pyrrolo[3′,4′:3,4]pyrrolo[1,2-a]pyrazine]-5′(1′H)-carboxylate], the “MICcpd (MIC90)” value in series [4] (isolate 26) is >30 µM; in series [4] (isolate 45) it was >30 µM; in series [4] (strain HLY4123), >300 µM. In addition, the FICI in series [4] (isolate 26) was found to be 0.14; in series [4] (isolate 45), 0.13; in series [4] (strain HLY4123) it was 0.25. The “MICcpd(+Flc) (MIC90)” value in series [4] (isolate 26) was found to be 0.3 µM; in series [4] (isolate 45), 0.03 µM; in series [4] (strain HLY4123), 0.03 µM. The FIC index entry in series [4] (with fluconazole, in all of the strains tested (susceptible and resistant)) is on record as “below 0.5”. For the same compound, in series [4] (without fluconazole, at the solubility limit), the “toxicity of compound alone against the strains” value is “did not have measurable toxicity”. In addition, the EC50 is ≥ 2 nM in series [6] (enhancing the effect of fluconazole against some resistant strains, lowest value); 16 ± 0.002 nM in series [6] (read-out: Potency +Cpd 31 EC50, isolate 45, fluconazole 64 μg/mL, mean ± SD of three experiments); 0.3 ± 0.01 nM in series [1]. In addition, the “Growth (OD600) +Cpd 31 +Fluc” value came out at 0.76 OD600 in series [6] (isolate 17); 0.60 OD600 in series [6] (isolate 23); 0.83 OD600 in series [6] (isolate 26); 0.88 OD600 in series [6] (isolate 33); 1.07 OD600 in series [6] (isolate 36); 1.03 OD600 in series [6] (isolate 45). For the same compound, the cytotoxicity result in the series with NIH 3T3 cells (listed as Synazo-1) was “low toxicity”.

These data come from paper PMC4682886 (ChemMedChem, 2015).
